What was measured:
[1] = Cytotoxicity against human IMR32 cells after 48 hrs by MTT assay; format: functional, cell-based; conditions: IMR-32, 48 h
[2] = Cytotoxicity against human NB39 cells after 48 hrs by MTT assay; format: functional, cell-based; conditions: NB39, 48 h
SK-N-SH = test: Cytotoxicity against human SK-N-SH cells after 48 hrs by MTT assay; format: functional, cell-based
Prostaglandin E synthase = target: T1, Prostaglandin E synthase (Homo sapiens, UniProt O14684); test: Inhibition of microsomal PGES1 isolated from IL-1beta-stimulated human A549 cells preincubated for 15 mins followed by substrate addition measured after 1 min by RP-HPLC analysis; format: cell-free
T1 sequence (O14684 whole entry): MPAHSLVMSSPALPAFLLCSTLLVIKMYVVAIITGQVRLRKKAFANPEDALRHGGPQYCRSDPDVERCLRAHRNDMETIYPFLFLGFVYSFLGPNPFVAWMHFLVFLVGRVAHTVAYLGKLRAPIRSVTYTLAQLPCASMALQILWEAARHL
Summary of the method: (§1)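 Enzyme source: microsomes from A549 cells, cultured 16 h at 37 °C and 5% CO2, then given fresh medium and induced with IL-1β (1 ng/mL) for 72 h. Microsomes were prepared by sonication and centrifugation at 174000g. Membranes in 0.1 M potassium phosphate pH 7.4 with 2.5 mM GSH were preincubated with compound or DMSO vehicle for 15 min at 4 °C. PGH2 (20 μM final) was added and the reaction ran 1 min at 4 °C. It was stopped with FeCl2/citric acid containing 11β-PGE2 as internal standard. PGE2 was measured by SPE and RP-HPLC; n = 3–4, mean + SEM.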

[3] = target: T2, Prostaglandin E synthase (Homo sapiens) (UniProt O14684); test: Inhibition of microsomal PGES1 isolated from IL-1beta-stimulated human A549 cells assessed as residual activity at 10 uM preincubated for 15 mins followed by substrate addition measured after 1 min by RP-HPLC analysis relative to control; format: cell-free; summary of the method: as §1
T2 sequence (whole entry): T1 sequence (O14684 whole entry)

[4] = target: T3, Prostaglandin G/H synthase 1 (Ovis aries, UniProt P05979); test: Inhibition of ovine COX-1 using arachidonic acid as substrate preincubated for 5 mins followed by substrate addition measured after 5 mins by HPLC analysis
T3 sequence (P05979 whole entry): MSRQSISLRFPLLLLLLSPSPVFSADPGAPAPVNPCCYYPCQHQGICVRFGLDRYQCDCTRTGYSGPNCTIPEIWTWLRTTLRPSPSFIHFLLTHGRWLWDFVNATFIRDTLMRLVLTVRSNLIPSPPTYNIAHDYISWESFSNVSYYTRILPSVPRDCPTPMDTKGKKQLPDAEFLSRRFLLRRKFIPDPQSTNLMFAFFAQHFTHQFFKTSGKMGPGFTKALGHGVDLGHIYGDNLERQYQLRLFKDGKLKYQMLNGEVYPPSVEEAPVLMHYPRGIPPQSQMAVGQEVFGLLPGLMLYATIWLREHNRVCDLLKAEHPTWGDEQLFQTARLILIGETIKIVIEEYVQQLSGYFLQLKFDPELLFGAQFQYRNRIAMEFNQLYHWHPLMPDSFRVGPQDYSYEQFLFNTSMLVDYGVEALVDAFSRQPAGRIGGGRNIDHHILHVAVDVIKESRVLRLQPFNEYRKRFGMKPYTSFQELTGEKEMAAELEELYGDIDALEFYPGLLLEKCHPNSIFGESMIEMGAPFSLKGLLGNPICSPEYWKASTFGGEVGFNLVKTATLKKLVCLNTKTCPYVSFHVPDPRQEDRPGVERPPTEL

[5] = target: T4, Prostaglandin G/H synthase 2 (Homo sapiens, UniProt P35354); test: Inhibition of human recombinant COX-2 using arachidonic acid as substrate preincubated for 5 mins followed by substrate addition measured after 5 mins by HPLC analysis
T4 sequence (P35354 whole entry): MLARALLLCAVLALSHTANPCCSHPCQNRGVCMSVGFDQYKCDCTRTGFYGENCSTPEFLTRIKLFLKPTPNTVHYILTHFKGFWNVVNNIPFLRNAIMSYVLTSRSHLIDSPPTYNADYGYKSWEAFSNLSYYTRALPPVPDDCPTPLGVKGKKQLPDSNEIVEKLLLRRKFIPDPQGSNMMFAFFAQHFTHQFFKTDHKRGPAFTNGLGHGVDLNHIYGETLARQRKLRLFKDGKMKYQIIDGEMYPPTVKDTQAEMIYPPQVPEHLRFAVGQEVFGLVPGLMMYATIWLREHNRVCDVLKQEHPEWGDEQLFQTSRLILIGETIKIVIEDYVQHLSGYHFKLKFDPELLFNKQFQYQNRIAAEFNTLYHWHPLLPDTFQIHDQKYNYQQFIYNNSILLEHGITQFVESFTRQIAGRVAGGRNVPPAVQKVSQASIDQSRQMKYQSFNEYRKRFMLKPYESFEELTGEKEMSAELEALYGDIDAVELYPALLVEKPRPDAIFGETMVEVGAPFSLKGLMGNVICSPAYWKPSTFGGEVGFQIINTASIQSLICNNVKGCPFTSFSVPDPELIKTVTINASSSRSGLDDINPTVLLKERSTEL

[6] = target: T5, Prostaglandin G/H synthase 1 (Ovis aries) (UniProt P05979); test: Inhibition of ovine COX-1 using arachidonic acid as substrate assessed as residual activity at 10 uM preincubated for 5 mins followed by substrate addition measured after 5 mins by HPLC analysis relative to control
T5 sequence (whole entry): T3 sequence (P05979 whole entry)

[7] = target: T4, Prostaglandin G/H synthase 2; test: Inhibition of human COX-2 using arachidonic acid as substrate assessed as PGE2 formation after 2 mins by LC-MS/MS analysis
[8] = target: T3, Prostaglandin G/H synthase 1; test: Inhibition of ovine COX-1 using arachidonic acid as substrate assessed as PGE2 formation after 2 mins by LC-MS/MS analysis

Row | IC50 [7] | IC50 [8] | Compound | IC50 [1] | IC50 [2] | IC50 (SK-N-SH) | IC50 (Prostaglandin E synthase) | Activity [3] | IC50 [4] | IC50 [5] | Activity [6]
1 | – | – | C=C(C)[C@@H]1CC[C@]2(C)CC[C@]3(C)[C@H](CC[C@@H]4[C@@]5(C)CC[C@H](O)[C@](C)(C(=O)O)[C@@H]5CC[C@]43C)[C@@H]12 | 4.1 µM | 4.1 µM | 4.1 µM | 8.5 µM | 43.1% | – | – | –
2 | – | – | CC(C)=CCC[C@H](C(=O)O)[C@@H]1CC[C@]2(C)C3=C(CC[C@@]12C)[C@@]1(C)CC[C@H](O)C(C)(C)[C@@H]1CC3 | – | – | – | 1.2 µM | 29.2% | > 10 µM | > 10 µM | 82.3%
3 | – | – | CC(=O)O[C@@H]1CC[C@]2(C)C3=C(CC[C@H]2C1(C)C)[C@@]1(C)CC[C@@H]([C@H](CCC=C(C)C)C(=O)O)[C@]1(C)CC3 | – | – | – | 0.4 µM | 36.8% | > 10 µM | > 10 µM | 63.2%
4 | – | – | CC(=O)O[C@@H]1CC[C@]2(C)[C@H]3CC[C@@]4(C)[C@H]([C@H](CCC=C(C)C)C(=O)O)CC[C@]4(C)C3=CC[C@H]2C1(C)C | – | – | – | 0.4 µM | 20.6% | > 10 µM | – | –
5 | – | – | CC(C)[C@@H]1CC[C@]2(C)[C@H](C(=O)C=C3[C@@H]4[C@@H](C)[C@H](C)CC[C@]4(C)CC[C@]32C)[C@@]1(C)CCC(=O)O | – | – | – | 1 µM | 21.6% | > 10 µM | > 10 µM | 64.8%
6 | – | – | CC(C)=CCC[C@H](C(=O)O)[C@@H]1CC[C@]2(C)C3=CC[C@H]4C(C)(C)[C@H](O)CC[C@]4(C)[C@H]3CC[C@@]12C | – | – | – | 3 µM | 29.6% | > 10 µM | > 10 µM | 69.6%
7 | – | – | CC(C)=CCC[C@H](C(=O)O)[C@@H]1CC[C@]2(C)C3=C(CC[C@@]12C)[C@@]1(C)CC[C@@H](O)C(C)(C)[C@@H]1CC3 | – | – | – | 1.1 µM | 3.5% | > 10 µM | – | 81.9%
8 | > 10 µM | > 10 µM | C=C(C)[C@@H]1CC[C@]2(C)[C@H](CC=C3[C@@H]4[C@@H](C)[C@H](C)CC[C@]4(C)CC[C@]32C)[C@@]1(C)CCC(=O)O | – | – | – | > 10 µM | 83.9% | – | – | –
9 | – | – | CC(C)[C@@H]1CC[C@]2(C)[C@H](CC=C3[C@@H]4[C@@H](C)[C@H](C)CC[C@]4(C)CC[C@]32C)[C@@]1(C)CCC(=O)O | – | – | – | > 10 µM | 92.4% | – | – | –
10 | – | – | CC(C)=CCC[C@H](C(=O)O)[C@H]1CC[C@]2(C)C3=C(CC[C@@]12C)[C@@]1(C)CCC(=O)C(C)(C)[C@H]1CC3 [BETA-ELEMONIC ACID] | – | – | – | 0.9 µM | 16.7% | > 10 µM | > 10 µM | 81.1%
11 | – | – | C=C(C)[C@@H]1CC[C@]2(C)CC[C@]3(C)[C@H](CC[C@@H]4[C@@]5(C)CC[C@H](OC(C)=O)[C@](C)(C(=O)O)[C@@H]5CC[C@]43C)[C@@H]12 | 4.1 µM | 4.1 µM | 4.1 µM | 10 µM | 51.4% | – | – | –
12 | – | – | C=C(C)[C@@H]1CC[C@]2(CO)CC[C@]3(C)[C@H](CC[C@@H]4[C@@]5(C)CC[C@H](OC(C)=O)[C@](C)(C(=O)O)[C@@H]5CC[C@]43C)[C@@H]12 | – | – | – | 0.9 µM | 31.1% | > 10 µM | > 10 µM | 90.7%
13 | – | – | CC(C)[C@@H]1CC[C@]2(C)[C@H](CC=C3[C@@H]4CC(C)(C)CC[C@]4(C)CC[C@]32C)[C@@]1(C)CCC(=O)O | – | – | – | > 10 µM | 74.1% | – | – | –
